Columns and labels:
Type in all cases: functional
IGROV-1 = assay: Growth inhibition of human IGROV1 cells assessed as cell growth at 10^-8 M after 48 hrs by SRB assay; details: IGROV-1, 48 h, read-out: Activity
U-251 = assay: Growth inhibition of human U251 cells assessed as cell growth at 10^-8 M after 48 hrs by SRB assay; details: U-251, 48 h, read-out: Activity
ACHN = assay: Growth inhibition of human ACHN cells assessed as cell growth at 10^-5 M after 48 hrs by SRB assay; details: read-out: Activity
How it was run: (§1)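 Five-dose NCI panel protocol. Each dose (10^-4 to 10^-8 M, 10-fold steps) was given as 48 h continuous exposure, and protein was measured by SRB staining. Percentage growth at each level is [(Ti−Tz)/(C−Tz)]×100, where Tz is time-zero absorbance and C is untreated control.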

[1] = Growth inhibition of human NCI-ADR-RES cells assessed as cell growth at 10^-5 M after 48 hrs by SRB assay; details: read-out: Activity
RPMI-8226 = assay: Growth inhibition of human RPMI8226 cells assessed as cell growth at 10^-5 M after 48 hrs by SRB assay; details: RPMI-8226, 48 h, read-out: Activity
T47D = assay: Growth inhibition of human T47D cells assessed as cell growth at 10^-6 M after 48 hrs by SRB assay; details: read-out: Activity
[2] = Growth inhibition of human OVCAR5 cells assessed as cell growth at 10^-6 M after 48 hrs by SRB assay; details: OVCAR-5, 48 h, read-out: Activity
[3] = Growth inhibition of human OVCAR4 cells assessed as cell growth at 10^-6 M after 48 hrs by SRB assay; details: OVCAR-4, 48 h, read-out: Activity
SK-MEL-28 = assay: Growth inhibition of human SK-MEL-28 cells assessed as cell growth at 10^-6 M after 48 hrs by SRB assay; details: SK-MEL-28, 48 h, read-out: Activity
[4] = Growth inhibition of human HCT15 cells assessed as cell growth at 10^-6 M after 48 hrs by SRB assay; details: HCT-15, 48 h, read-out: Activity
[5] = Cytotoxicity against human UACC257 cells after 48 hrs by SRB assay; details: UACC-257, 48 h
How it was run: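 NCI 60-cell-line panel, 48 h continuous exposure to five 10-fold dilutions from 10^-4 to 10^-8 M. SRB protein staining was read spectrophotometrically, with time-zero, untreated-control and treated absorbances. GI50, TGI and LC50 were derived from the percentage-growth formulas. Values outside the tested range are expressed as more or less than the maximum or minimum concentration.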

NCI-H460 = assay: Growth inhibition of human NCI-H460 cells assessed as cell growth at 10^-6 M after 48 hrs by SRB assay; details: NCI-H460, 48 h, read-out: Activity
MCF7 = assay: Cytotoxicity against human MCF7 cells after 48 hrs by SRB assay; details: MCF7, 48 h
How it was run: (§2)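 NCI 60-cell-line panel of human tumour lines from nine cancer types. Continuous 48 h exposure at five 10-fold dilutions from 10^-4 to 10^-8 M, with 5-FU as positive control. SRB protein stain read spectrophotometrically at time zero, untreated control and each concentration. GI50, TGI and LC50 were derived from the [(Ti−Tz)/(C−Tz)]×100 growth relations, and out-of-range values are given as > or < the tested limits.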

[6] = Growth inhibition of human HOP92 cells assessed as cell growth at 10^-6 M after 48 hrs by SRB assay; details: HOP-92, 48 h, read-out: Activity
[7] = Growth inhibition of human LOXIMVI cells assessed as cell growth at 10^-7 M after 48 hrs by SRB assay; details: LOX IMVI, read-out: Activity
SNB-75 = assay: Growth inhibition of human SNB75 cells assessed as cell growth at 10^-7 M after 48 hrs by SRB assay; details: SNB-75, 48 h, read-out: Activity
[8] = Growth inhibition of human HOP92 cells assessed as cell growth at 10^-7 M after 48 hrs by SRB assay; details: HOP-92, 48 h, read-out: Activity
CCRF-CEM = assay: Growth inhibition of human CCRF-CEM cells assessed as cell growth at 10^-7 M after 48 hrs by SRB assay; details: read-out: Activity; how it was run: as §1
HCC 2998 = assay: Cytotoxicity against human HCC2998 cells after 48 hrs by SRB assay; details: HCC 2998, 48 h; how it was run: as §2
[9] = read-out: LC50 (the source's name)
[10] = read-out: pLC50 (the source's name) (converted)

Compound `Cc1ccc(-c2nc3ccc(Cl)cc3c(=O)n2/N=C/c2ccccc2)cc1` has a growth at 0.01 µM (IGROV-1) of 94%, a growth at 0.01 µM (U-251) of 99% and a growth at 10 µM (ACHN) of 10%. For the same compound, the growth at 10 µM [1] was 48%, the growth at 10 µM (RPMI-8226) was 72% and the growth at 1 µM (T47D) was 100%. For the same compound, the growth at 1 µM [2] was 90%, the growth at 1 µM [3] was 101% and the growth at 1 µM (SK-MEL-28) was 93%. It also gave a growth at 1 µM [4] of 93%, a GI50 ([5]; read-out: GI50) of over 100 µM and a CC50 [5, 9] of over 100 µM. It also gave a TGI ([5]; read-out: TGI) of over 100 µM, a GI50 ([5]; read-out: pGI50 (converted)) of over 100 µM and a CC50 [5, 10] of over 100 µM. The TGI ([5]; read-out: pTGI) was over 100 µM, the growth at 1 µM (NCI-H460) was 85% and the GI50 (MCF7; read-out: GI50) was 26.9 µM. The CC50 (MCF7; [9]) was over 100 µM, the TGI (MCF7; read-out: TGI) was over 100 µM and the GI50 (MCF7; read-out: pGI50 (converted)) was 26.9 µM. It also gave a CC50 (MCF7; [10]) of over 100 µM, a TGI (MCF7; read-out: pTGI) of over 100 µM and a growth at 1 µM [6] of 85%. The growth at 0.1 µM [7] was 93%, the growth at 0.1 µM (SNB-75) was 81% and the growth at 0.1 µM [8] was 89%. For the same compound, the growth at 0.1 µM (CCRF-CEM) was 97%, the GI50 (HCC 2998; read-out: GI50) was over 100 µM and the CC50 (HCC 2998; [9]) was over 100 µM. For the same compound, the TGI (HCC 2998; read-out: TGI) was over 100 µM, the GI50 (HCC 2998; read-out: pGI50 (converted)) was over 100 µM and the CC50 (HCC 2998; [10]) was over 100 µM. The TGI (HCC 2998; read-out: pTGI) was over 100 µM.
